≈ marks a conversion by molar mass, not a printed value.
How the values were obtained:
[1] = system: Streptococcus sp. 'group A'; assay: Antibacterial activity against Beta-hemolytic Streptococcus group A assessed as inhibition of bacterial growth at […] by CLSI broth microdilution method; type: functional; further: tested at 0.25 µg/mL
Enterococcus faecium [2] = assay: Antibacterial activity against Enterococcus faecium assessed as inhibition of bacterial growth at <= 0.008 ug/ml by CLSI broth microdilution method; type: functional
Staphylococcus aureus [3] = assay: Antibacterial activity against Methicillin-resistant Staphylococcus aureus assessed as inhibition of bacterial growth at 4 ug/ml by CLSI broth microdilution method; type: functional
How it was run: (§1)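 Recent clinical isolates from skin/soft tissue, bloodstream and respiratory specimens. Tested by broth microdilution per CLSI M7-A7 and M100-S18, with the appropriate quality controls. The thymidine content of the test medium was assessed to rule out artifactual inhibition.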

Staphylococcus aureus [4] = assay: Antibacterial activity against Methicillin-sensitive Staphylococcus aureus assessed as inhibition of bacterial growth at 0.03 ug/ml by CLSI broth microdilution method; type: functional; set-up: Activity: scale not given: the % may be the effect or the level left; how it was run: as §1
[5] = system: Streptococcus sp. 'group B'; assay: Antibacterial activity against Beta-hemolytic Streptococcus group B assessed as inhibition of bacterial growth at <= 0.008 ug/ml by CLSI broth microdilution method; type: functional
How it was run: (§2)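 Clinical isolates from skin/soft tissue, bloodstream and respiratory specimens were tested by broth microdilution per CLSI M7-A7 and M100-S18, with quality controls. Values are the number of isolates inhibited at each concentration, or MIC / percent susceptible. Highest concentration tested was 8 µg/ml for iclaprim and trimethoprim-sulfamethoxazole, and 64 µg/ml for trimethoprim.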

Staphylococcus aureus [6] = assay: Antibacterial activity against Methicillin-sensitive Staphylococcus aureus assessed as inhibition of bacterial growth at 4 ug/ml by CLSI broth microdilution method; type: functional
Enterococcus faecalis [7] = assay: Antibacterial activity against Enterococcus faecalis assessed as inhibition of bacterial growth at 0.015 ug/ml by CLSI broth microdilution method; type: functional; how it was run: as §2
Staphylococcus aureus [8] = assay: Antibacterial activity against Methicillin-sensitive Staphylococcus aureus assessed as inhibition of bacterial growth at 0.06 ug/ml by CLSI broth microdilution method; type: functional; set-up: Activity: scale not given: the % may be the effect or the level left
Staphylococcus aureus [9] = assay: Antibacterial activity against Methicillin-resistant Staphylococcus aureus assessed as inhibition of bacterial growth at 0.015 ug/ml by CLSI broth microdilution method; type: functional; how it was run: as §1
[10] = system: Streptococcus sp. 'group B'; assay: Antibacterial activity against Beta-hemolytic Streptococcus group B assessed as inhibition of bacterial growth at 0.015 ug/ml by CLSI broth microdilution method; type: functional; how it was run: as §2
Staphylococcus aureus [11] = assay: Antibacterial activity against Methicillin-resistant Staphylococcus aureus assessed as inhibition of bacterial growth at […] by CLSI broth microdilution method; type: functional
[12] = system: Streptococcus sp. 'group B'; assay: Antibacterial activity against Beta-hemolytic Streptococcus group B assessed as inhibition of bacterial growth at 0.5 ug/ml by CLSI broth microdilution method; type: functional; how it was run: as §2
Enterococcus faecium [13] = assay: Antibacterial activity against Enterococcus faecium assessed as inhibition of bacterial growth at 4 ug/ml by CLSI broth microdilution method; type: functional
Enterococcus faecalis [14] = assay: Antibacterial activity against Enterococcus faecalis assessed as inhibition of bacterial growth at 8 ug/ml by CLSI broth microdilution method; type: functional; how it was run: as §2
Staphylococcus aureus [15] = assay: Antibacterial activity against Methicillin-resistant Staphylococcus aureus assessed as inhibition of bacterial growth at 0.03 ug/ml by CLSI broth microdilution method; type: functional; how it was run: as §1
Enterococcus faecium [16] = assay: Antibacterial activity against Enterococcus faecium assessed as inhibition of bacterial growth at 1 ug/ml by CLSI broth microdilution method; type: functional
[17] = system: Streptococcus sp. 'group A'; assay: Antibacterial activity against Beta-hemolytic Streptococcus group A by CLSI broth microdilution method; type: functional; how it was run: as §2
[18] = system: Streptococcus sp. 'group B'; assay: Antibacterial activity against Beta-hemolytic Streptococcus group B assessed as inhibition of bacterial growth at 1 ug/ml by CLSI broth microdilution method; type: functional; how it was run: as §2
Enterococcus faecium [19] = assay: Antibacterial activity against Enterococcus faecium assessed as inhibition of bacterial growth at 8 ug/ml by CLSI broth microdilution method; type: functional
Enterococcus faecalis [20] = assay: Antibacterial activity against Enterococcus faecalis assessed as inhibition of bacterial growth at <= 0.008 ug/ml by CLSI broth microdilution method; type: functional; how it was run: as §2
Staphylococcus aureus [21] = assay: Antibacterial activity against Methicillin-sensitive Staphylococcus aureus assessed as inhibition of bacterial growth at <= 0.008 ug/ml by CLSI broth microdilution method; type: functional; how it was run: as §1
[22] = system: Streptococcus sp. 'group A'; assay: Antibacterial activity against Beta-hemolytic Streptococcus group A assessed as inhibition of bacterial growth at 0.015 ug/ml by CLSI broth microdilution method; type: functional; how it was run: as §2
Staphylococcus aureus [23] = assay: Antibacterial activity against Methicillin-resistant Staphylococcus aureus assessed as inhibition of bacterial growth at 0.5 ug/ml by CLSI broth microdilution method; type: functional; how it was run: as §1
Staphylococcus aureus [24] = assay: Antibacterial activity against Methicillin-resistant Staphylococcus aureus assessed as inhibition of bacterial growth at <= 0.008 ug/ml by CLSI broth microdilution method; type: functional; how it was run: as §1
Enterococcus faecalis [25] = assay: Antibacterial activity against Enterococcus faecalis assessed as inhibition of bacterial growth at 0.03 ug/ml by CLSI broth microdilution method; type: functional; how it was run: as §2
Staphylococcus aureus [26] = assay: Antibacterial activity against Methicillin-resistant Staphylococcus aureus by CLSI broth microdilution method; type: functional
Staphylococcus aureus [27] = assay: Antibacterial activity against Methicillin-sensitive Staphylococcus aureus assessed as susceptible isolates by CLSI broth microdilution method; type: functional
Staphylococcus aureus [28] = assay: microbe, parasite or virus in culture; details: read-out: INH
Enterococcus faecium [29] = assay: microbe, parasite or virus in culture; details: read-out: INH
Staphylococcus aureus [30] = assay: Antibacterial activity against Methicillin-resistant Staphylococcus aureus assessed as resistant isolates by CLSI broth microdilution method; type: functional
Enterococcus faecium [31] = assay: microbe, parasite or virus in culture; details: read-out: INH; remark: listed apart in the source
Enterococcus faecium [32] = assay: microbe, parasite or virus in culture; details: read-out: INH; remark: listed apart in the source
Staphylococcus aureus [33] = assay: microbe, parasite or virus in culture; details: read-out: INH; remark: listed apart in the source
[34] = system: Streptococcus sp. 'group A'; assay: microbe, parasite or virus in culture; details: read-out: INH
[35] = system: Streptococcus sp. 'group B'; assay: microbe, parasite or virus in culture; details: read-out: INH
Staphylococcus aureus [36] = assay: microbe, parasite or virus in culture; details: read-out: INH; remark: listed apart in the source
Staphylococcus aureus [37] = assay: microbe, parasite or virus in culture; details: read-out: INH; remark: listed apart in the source
[38] = system: Streptococcus sp. 'group B'; assay: microbe, parasite or virus in culture; details: read-out: INH; remark: listed apart in the source
[39] = system: Streptococcus sp. 'group A'; assay: microbe, parasite or virus in culture; details: read-out: INH; remark: listed apart in the source
Staphylococcus aureus [40] = assay: Antibacterial activity against Methicillin-resistant Staphylococcus aureus assessed as susceptible isolates by CLSI broth microdilution method; type: functional
Staphylococcus aureus [41] = assay: microbe, parasite or virus in culture; details: read-out: INH; remark: listed apart in the source
[42] = system: Streptococcus sp. 'group A'; assay: microbe, parasite or virus in culture; details: read-out: INH; remark: listed apart in the source
[43] = system: Streptococcus sp. 'group B'; assay: microbe, parasite or virus in culture; details: read-out: INH; remark: listed apart in the source

Structure (SMILES) | inhibition at […] [1] [%] | inhibition at 4 µg/mL (Staphylococcus aureus [3]) [%] | inhibition at 4 µg/mL (Staphylococcus aureus [6]) [%] | inhibition at […] (Staphylococcus aureus [11]) [%] | inhibition at 0.5 µg/mL [12] [%] | inhibition at 4 µg/mL (Enterococcus faecium [13]) [%] | inhibition at 8 µg/mL (Enterococcus faecalis [14]) [%] | inhibition at 1 µg/mL (Enterococcus faecium [16]) [%] | MIC50 [17] [µg/mL] | MIC90 [17] [µg/mL] | inhibition at 1 µg/mL [18] [%] | inhibition at 8 µg/mL (Enterococcus faecium [19]) [%] | inhibition at 0.5 µg/mL (Staphylococcus aureus [23]) [%] | inhibition at 0.03 µg/mL (Enterococcus faecalis [25]) [%] | MIC50 (Staphylococcus aureus [26]) [µg/mL] | MIC90 (Staphylococcus aureus [26]) [µg/mL] | other results
COc1cc(Cc2cnc(N)nc2N)c2c(c1OC)OC(C1CC1)C=C2 (stereo not drawn) | 100 | 97.9 | 99.9 | 91.1 | 100 | 74.9 | 1.9 | 42.2 | 0.015 (≈ 0.0423 µM) | 0.03 (≈ 0.0846 µM) | 100 | 75.6 | 92.9 | 63.9 | 0.06 (≈ 0.169 µM) | 0.12 (≈ 0.339 µM) | inhibition (INH) (Enterococcus faecium [2]): 33.7%; inhibition at 0.03 µg/mL (Staphylococcus aureus [4]; Staphylococcus aureus): 6.1%; inhibition (INH) [5]: 0%; inhibition at 0.015 µg/mL (Enterococcus faecalis [7]): 57.7%; inhibition at 0.06 µg/mL (Staphylococcus aureus [8]; Staphylococcus aureus): 58.8%; inhibition at 0.015 µg/mL (Staphylococcus aureus [9]): 0.4%; inhibition at 0.015 µg/mL [10]: 0.5%; inhibition at 0.03 µg/mL (Staphylococcus aureus [15]): 12.8%; inhibition (INH) (Enterococcus faecalis [20]): 25.5%; inhibition (INH) (Staphylococcus aureus [21]): 0.1%; inhibition at 0.015 µg/mL [22]: 77.6%; inhibition (INH) (Staphylococcus aureus [24]): 0.1%
COc1cc(Cc2cnc(N)nc2N)cc(OC)c1OC [TRIMETHOPRIM] | 84.6 | 92.5 | 98.5 | 0.2 | 5.9 | 38.9 | 70.6 | 38 | 0.25 (≈ 0.861 µM) | 0.5 (≈ 1.72 µM) | 51 | 41.6 | 47.7 | 0.6 | 1 (≈ 3.44 µM) | 2 (≈ 6.89 µM) | Activity (Staphylococcus aureus [27]): 98.7%; inhibition at 64 µg/mL (Staphylococcus aureus [28]): 94.6%; inhibition at 32 µg/mL (Enterococcus faecium [29]): 55.1%; Activity (Staphylococcus aureus [4]): 0%; Activity (Staphylococcus aureus [30]): 7.1%; inhibition at 16 µg/mL (Enterococcus faecium [31]): 47.2%; inhibition at 64 µg/mL (Enterococcus faecium [32]): 60.7%; inhibition at 16 µg/mL (Staphylococcus aureus [33]): 93.6%; Activity (Staphylococcus aureus [8]): 0.1%; inhibition at 32 µg/mL [34]: 100%; inhibition at 32 µg/mL [35]: 100%; inhibition at 16 µg/mL (Staphylococcus aureus [36]): 98.7%; inhibition at 32 µg/mL (Staphylococcus aureus [37]): 94.1%; inhibition at 16 µg/mL [38]: 100%; inhibition at 64 µg/mL [39]: 100%; Activity (Staphylococcus aureus [40]): 92.9%; inhibition at 64 µg/mL (Staphylococcus aureus [41]): 98.7%; inhibition at 16 µg/mL [42]: 100%; inhibition at 64 µg/mL [43]: 100%
